Measured values published in ChEMBL document CHEMBL3112484, “Design, synthesis, and biological evaluation of a series of piperazine ureas as fatty acid amide hydrolase inhibitors” (Bioorg Med Chem, 2014).
≈ marks a conversion by molar mass, not a printed value.

Assays:
[1] = molecular target: T1, Fatty-acid amide hydrolase 1 (Rattus norvegicus, UniProt P97612); assay: Apparent inhibition of rat FAAH using AMCAA as substrate after 30 mins by fluorescence assay
T1 sequence (P97612 whole entry): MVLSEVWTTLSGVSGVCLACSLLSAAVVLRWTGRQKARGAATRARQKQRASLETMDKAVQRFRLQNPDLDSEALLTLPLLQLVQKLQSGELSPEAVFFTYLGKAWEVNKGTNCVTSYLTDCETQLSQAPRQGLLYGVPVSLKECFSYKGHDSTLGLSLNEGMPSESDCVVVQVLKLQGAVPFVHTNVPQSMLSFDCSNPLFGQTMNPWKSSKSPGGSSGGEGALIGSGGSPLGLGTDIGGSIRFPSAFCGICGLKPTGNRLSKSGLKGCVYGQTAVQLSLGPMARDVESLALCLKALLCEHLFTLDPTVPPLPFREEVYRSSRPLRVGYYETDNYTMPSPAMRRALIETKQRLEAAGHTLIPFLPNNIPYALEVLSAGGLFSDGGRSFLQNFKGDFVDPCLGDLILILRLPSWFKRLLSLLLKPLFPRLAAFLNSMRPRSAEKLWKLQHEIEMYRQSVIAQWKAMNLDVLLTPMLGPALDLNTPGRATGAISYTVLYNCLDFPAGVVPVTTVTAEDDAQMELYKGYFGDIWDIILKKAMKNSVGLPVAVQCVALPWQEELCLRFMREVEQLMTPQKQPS
Summary of the method: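 Rat FAAH enzyme fraction (125–250 ng final) was reacted with AMCAA substrate across a range of compound concentrations at 37 °C. Buffer: 125 mM Tris-HCl pH 9.0, 1 mM EDTA, 0.4 mM HEPES, 0.2% glycerol, 0.02% Triton X-100, 0.3% fatty acid free BSA. Fluorescence read at ex 355/em 460 nm, scaled to solvent (100%) and zero-time (0%). IC50 determined at a 30 min reaction.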

[2] = molecular target: T2, Fatty-acid amide hydrolase 1 (Homo sapiens, UniProt O00519); assay: Apparent inhibition of human FAAH expressed in CHOK1 cells using AMCAA as substrate after 30 mins by fluorescence assay; format: cell-based, CHO-K1
T2 sequence (O00519 whole entry): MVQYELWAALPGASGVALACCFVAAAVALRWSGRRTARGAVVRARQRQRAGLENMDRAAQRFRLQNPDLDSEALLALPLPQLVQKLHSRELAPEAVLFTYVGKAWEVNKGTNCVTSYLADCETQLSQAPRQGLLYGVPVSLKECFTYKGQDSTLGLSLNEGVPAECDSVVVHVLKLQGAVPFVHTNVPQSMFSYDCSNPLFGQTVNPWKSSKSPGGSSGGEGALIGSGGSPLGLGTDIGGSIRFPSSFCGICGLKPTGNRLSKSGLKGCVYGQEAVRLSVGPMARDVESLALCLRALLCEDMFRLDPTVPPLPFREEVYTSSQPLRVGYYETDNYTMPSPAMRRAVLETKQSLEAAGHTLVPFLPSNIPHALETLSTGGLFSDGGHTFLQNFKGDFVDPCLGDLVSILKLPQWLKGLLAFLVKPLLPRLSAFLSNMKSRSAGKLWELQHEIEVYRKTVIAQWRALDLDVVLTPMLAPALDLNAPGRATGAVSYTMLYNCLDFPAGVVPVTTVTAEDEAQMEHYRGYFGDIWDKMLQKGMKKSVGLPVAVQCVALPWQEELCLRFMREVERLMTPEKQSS
Summary of the method: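 Enzyme source: CHO-K1 cells stably expressing human FAAH cloned from a human brain library, grown in Ham's F-12 with 10% FBS and 800 µg/mL G418, then homogenized in 10 mM Tris, 1 mM EDTA, 10 mM MgCl2. Fraction (125–250 ng final) was incubated with AMCAA at 37 °C in Tris-HCl pH 9.0 buffer with BSA. Fluorescence read at ex 355/em 460 nm; solvent = 100%, zero-time count = 0%. IC50 from a 30 min reaction.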

[3] = Solubility of the compound in aqueous buffer at pH 6.8 by HPLC analysis; format: physicochemical
Summary of the method: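 Small volumes of compound DMSO solution were added to aqueous buffer at pH 6.8 and incubated. Precipitate was removed by filtration, and the filtrate concentration was measured by HPLC.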

[4] = molecular target: T3, Fatty-acid amide hydrolase 1 (Homo sapiens) (UniProt O00519); assay: Irreversible inhibition of FAAH (unknown origin) using AMCAA as substrate at 10 nM by fluorescence assay; conditions: TDE = time-dependent effect
T3 sequence (whole entry): T2 sequence (O00519 whole entry)

[5] = system: Brain; assay: AUC in rat brain at 0.03 mg/kg, po by LC/MS/MS analysis; format: ADME, organism-based; set-up: dose 0.03 mg/kg, route oral; conditions: in vivo
Summary of the method: (§1)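 Rats given single oral doses of 0.03, 0.3 or 3 mg/kg as a suspension in 0.5% methylcellulose. Brain drug levels were measured by LC/MS/MS over time, and AUC is reported in ng h/g. Each value is the mean of n = 3.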

[6] = system: Brain; assay: AUC in rat brain at 3 mg/kg, po by LC/MS/MS analysis; format: ADME, organism-based; set-up: dose 3 mg/kg, route oral; conditions: in vivo; summary of the method: as §1
[7] = Ratio of drug level in brain to plasma in rat at 3 mg/kg, po; format: ADME, organism-based; set-up: dose 3 mg/kg, route oral; conditions: read-out: BPR
Summary of the method: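 Rats were dosed orally at 0.03, 0.3 or 3 mg/kg as a suspension in 0.5% methylcellulose. Compound levels in plasma and brain were quantified by LC/MS/MS. Cmax, Tmax and AUC are means of n = 3.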

[8] = system: Rattus norvegicus; assay: Analgesic activity in po dosed Sprague-Dawley rat complete Freund's adjuvant-induced inflammatory pain model assessed as attenuation of tactile allodynia administered for 5 days measured 4 hrs after treatment; format: functional, organism-based; conditions: in the assay text read “administered 5 days after CFA injection” for “administered for 5 days”
Summary of the method: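 Six-week-old male Sprague Dawley rats received 150 µL CFA into the plantar surface of the right hind paw; sham rats got liquid paraffin instead. Five days after injection, a single oral dose of 1, 3 or 10 mg/kg was given, with 0.5% methylcellulose as vehicle. Ipsilateral tactile allodynia was scored blinded with von Frey filaments 4 h post-dose. Mean and SE, 8–10 rats.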

[9] = system: Rattus norvegicus; assay: Analgesic activity in po dosed Sprague-Dawley rat sciatic nerve injury-induced neuropathic pain model assessed as attenuation of tactile allodynia administered for 7 days measured 2 hrs after treatment; format: functional, organism-based; conditions: in the assay text read “administered 7 days after nerve injury” for “administered for 7 days”
Summary of the method: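 Seven-week-old male Sprague Dawley rats under pentobarbital had the right common peroneal nerve tightly ligated with 4-0 silk and transected distally; in sham rats the nerve was exposed only. Seven days later, rats got an oral dose of 1, 3 or 10 mg/kg or 0.5% methylcellulose vehicle. Ipsilateral tactile allodynia was scored blinded with von Frey filaments 2 h post-dose. Mean and SE, 8 rats.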

[10] = system: Mus musculus; assay: Analgesic activity in ICR mouse assessed as inhibition of acetic acid-induced writhing at 10 mg/kg, po pretreated for 60 mins followed by acetic acid-challenge measured for 20 mins relative to control; format: functional
Summary of the method: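 Mice received compound po at 10 mg/kg as a suspension in 0.5% methylcellulose (10 mL/kg). After 60 min, 0.6% (v/v) acetic acid (10 mL/kg) was given ip. Each mouse was then placed alone in an observation chamber. Treated mice were compared with vehicle-treated mice by Student's t-test.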

[11] = system: Brain; assay: AUC in rat brain at 0.3 mg/kg, po by LC/MS/MS analysis; format: ADME, organism-based; set-up: dose 0.3 mg/kg, route oral; conditions: in vivo; summary of the method: as §1

Row | SMILES | IC50 [1] | IC50 [2] | solubility [3] | inhibition in vivo at 10 mg/kg [10] | also measured
1 | O=C(Nc1cccnn1)N1CCN(c2cc(-c3ccc(F)cc3F)ncn2)CC1 | 1.7 nM | 1.5 nM | – | – | –
2 | O=C(Nc1cccnn1)N1CCN(c2ccnc(-c3ccc(F)cc3F)n2)CC1 | 34 nM | 23 nM | 52 µg/mL (≈ 131 µM) | – | –
3 | O=C(Nc1cccnn1)N1CCN(c2nccc(-c3ccc(F)cc3F)n2)CC1 | 0.43 nM | 1.1 nM | 0.85 µg/mL (≈ 2.14 µM) | – | –
4 | CCCCC/C=C\C/C=C\C/C=C\C/C=C\CCCC(=O)NCCO [ANANDAMIDE] | – | – | – | – | AUC [5]: 64.3 ng·h/g; AUC [6]: 311.6 ng·h/g; AUC [11]: 232.9 ng·h/g
5 | O=C(Nc1cccnn1)N1CCN(c2cccc(-c3ccc(F)cc3F)n2)CC1 | 13 nM | 36 nM | – | – | –
6 | O=C(Nc1cccnn1)N1CCN(c2cncc(-c3ccc(F)cc3F)c2)CC1 | 74 nM | 140 nM | – | – | –

Further lines, with some results ahead:

Row | IC50 [1] | IC50 [2] | solubility [3] | SMILES | inhibition in vivo at 10 mg/kg [10] | also measured
7 | 0.28 nM | 0.72 nM | 3.1 µg/mL (≈ 7.8 µM) | O=C(Nc1cccnn1)N1CCN(c2nccc(-c3ccc(F)c(F)c3)n2)CC1 | 34.7% | inhibition [4]: tde; AUC [5]: 0 ng·h/g; AUC [6]: 15955 ng·h/g; Kp [7]: 2; Activity [8]: Dose-dependent effect; Activity [9]: Dose-dependent effect; AUC [11]: 898 ng·h/g
8 | 12 nM | 28 nM | – | O=C(Nc1cccnn1)N1CCN(c2ccnc(-c3ccc(F)cc3F)c2)CC1 | – | –
9 | 0.17 nM | 0.025 nM | < 0.06 µg/mL | O=C(Nc1cccnn1)N1CCN(c2nccc(-c3cc(F)ccc3F)n2)CC1 | 2.2% | –
10 | 0.34 nM | 0.08 nM | 0.1 µg/mL (≈ 0.252 µM) | O=C(Nc1cccnn1)N1CCN(c2nccc(-c3cc(F)cc(F)c3)n2)CC1 | 0.9% | –
11 | 4.3 nM | 2.2 nM | – | O=C(Nc1cccnn1)N1CCN(c2cc(-c3ccc(F)cc3F)ccn2)CC1 | – | –
12 | 1.2 nM | 0.072 nM | 0.16 µg/mL (≈ 0.403 µM) | O=C(Nc1cccnn1)N1CCN(c2nccc(-c3cccc(F)c3F)n2)CC1 | 18.9% | –
